Entries after “also recorded” stand apart in the source; their conditions may differ.
Legend:
[1] = target: hNav1.7 channels (Homo sapiens, UniProt Q15858); assay: cell-based; details: for inhibitory activity against Nav1.7 (in words): HEK293 cells stably expressing hNav1.7; for Nav1.7/Nav1.5 selectivity (in words): Nav1.7 versus Nav1.5; for activity toward Nav1.7 relative to 10h: higher than that of 10h
[2] = tested on: neuronal excitability of small-diameter DRG neurons; assay: Firing frequency of DRG neurons; type: cell-based, mouse; details: 500 ms current injection, 10 and 100 nmol/L
[3] = tested on: acetic acid-induced writhing in ICR mice; assay: Acetic acid-induced writhing test; type: in vivo, mouse; details: i.p. 30 min before 1.5% acetic acid, writhes counted for 30 min
Method in brief: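 Male ICR mice (22–28 g) received test compound i.p. in 5% DMSO/95% (0.5% carboxymethyl cellulose sodium) at 0.2 mL/10 g, 30 min before i.p. 1.5% acetic acid (10 mL/kg). Writhes, defined as abdominal contraction with body elongation and hind-limb extension, were counted over 30 min under blinded assessment. Indomethacin 30 mg/kg p.o. was given 60 min prior as reference. n = 6–12; one-way ANOVA.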

[4] = target: hNav1.5 channels (Homo sapiens, UniProt Q14524); assay: Whole-cell voltage-clamp on human Nav1.5 channels stably expressed in CHL cells; type: cell-based
Sequence of hNav1.5 channels (Q14524 whole entry): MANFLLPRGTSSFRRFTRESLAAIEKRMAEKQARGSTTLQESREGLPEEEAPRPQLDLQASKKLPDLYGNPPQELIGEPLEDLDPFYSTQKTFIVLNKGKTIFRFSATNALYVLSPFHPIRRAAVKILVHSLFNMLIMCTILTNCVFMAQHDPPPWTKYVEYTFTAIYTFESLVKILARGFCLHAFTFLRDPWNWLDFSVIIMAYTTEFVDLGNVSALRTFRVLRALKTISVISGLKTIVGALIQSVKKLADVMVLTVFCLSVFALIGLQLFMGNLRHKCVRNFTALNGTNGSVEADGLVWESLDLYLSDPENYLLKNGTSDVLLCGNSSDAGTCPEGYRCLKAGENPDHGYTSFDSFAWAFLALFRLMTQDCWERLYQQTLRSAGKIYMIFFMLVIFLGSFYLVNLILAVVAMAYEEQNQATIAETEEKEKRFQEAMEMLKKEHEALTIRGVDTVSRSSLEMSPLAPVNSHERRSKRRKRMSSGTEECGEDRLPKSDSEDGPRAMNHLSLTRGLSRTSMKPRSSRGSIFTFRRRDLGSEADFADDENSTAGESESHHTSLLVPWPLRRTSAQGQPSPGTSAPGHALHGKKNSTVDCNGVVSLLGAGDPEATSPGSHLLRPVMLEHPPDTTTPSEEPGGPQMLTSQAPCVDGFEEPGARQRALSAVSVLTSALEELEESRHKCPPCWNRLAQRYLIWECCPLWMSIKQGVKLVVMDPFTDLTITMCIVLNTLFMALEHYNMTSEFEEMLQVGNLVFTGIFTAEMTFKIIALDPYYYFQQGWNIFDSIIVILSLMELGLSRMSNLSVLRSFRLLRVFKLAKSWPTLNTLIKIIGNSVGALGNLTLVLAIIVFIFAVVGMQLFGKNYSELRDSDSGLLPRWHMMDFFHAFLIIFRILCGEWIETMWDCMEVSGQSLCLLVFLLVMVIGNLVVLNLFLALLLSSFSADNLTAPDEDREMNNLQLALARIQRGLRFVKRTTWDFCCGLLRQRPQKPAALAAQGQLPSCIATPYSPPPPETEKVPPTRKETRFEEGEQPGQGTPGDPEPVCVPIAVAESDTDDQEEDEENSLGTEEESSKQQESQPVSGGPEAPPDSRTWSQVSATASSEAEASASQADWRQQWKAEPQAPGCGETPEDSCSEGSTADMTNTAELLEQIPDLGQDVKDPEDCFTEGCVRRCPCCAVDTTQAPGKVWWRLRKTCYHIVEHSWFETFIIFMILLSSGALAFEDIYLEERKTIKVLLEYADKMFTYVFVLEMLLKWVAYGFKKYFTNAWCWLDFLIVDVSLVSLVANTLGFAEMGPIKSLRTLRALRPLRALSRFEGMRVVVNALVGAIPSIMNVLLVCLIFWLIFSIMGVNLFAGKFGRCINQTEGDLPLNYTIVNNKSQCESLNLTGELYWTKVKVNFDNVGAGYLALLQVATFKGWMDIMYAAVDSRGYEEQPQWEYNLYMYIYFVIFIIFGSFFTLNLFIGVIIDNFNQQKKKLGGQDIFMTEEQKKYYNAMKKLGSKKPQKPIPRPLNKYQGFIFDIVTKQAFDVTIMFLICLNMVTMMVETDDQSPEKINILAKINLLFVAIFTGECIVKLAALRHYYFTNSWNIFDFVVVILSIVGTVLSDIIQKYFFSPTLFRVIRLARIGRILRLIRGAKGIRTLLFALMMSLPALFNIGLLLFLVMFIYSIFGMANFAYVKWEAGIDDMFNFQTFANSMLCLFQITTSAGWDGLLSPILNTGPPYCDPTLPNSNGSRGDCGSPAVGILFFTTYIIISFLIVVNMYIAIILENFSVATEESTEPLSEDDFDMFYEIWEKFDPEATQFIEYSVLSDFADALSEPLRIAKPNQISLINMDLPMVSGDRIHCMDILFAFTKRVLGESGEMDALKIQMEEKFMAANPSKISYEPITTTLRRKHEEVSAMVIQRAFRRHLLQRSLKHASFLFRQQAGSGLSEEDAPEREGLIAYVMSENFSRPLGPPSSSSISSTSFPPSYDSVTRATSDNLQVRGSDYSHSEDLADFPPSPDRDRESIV
Method in brief: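 CHL cells stably expressing hNav1.5 were selected in G418 (500 µg/mL), plated on poly-L-lysine coverslips and used within 24 h. Whole-cell voltage clamp at room temperature, with CsF pipette and NaCl bath (pH 7.3); DMSO ≤0.5% final. After 5 min at −80 mV: hold −40 mV, 20 ms prepulse to −150 mV, 10 ms pulse to 0 mV at 1 Hz. Peak IDrug/IControl was fitted to a 3-parameter Hill equation for IC50.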

[5] = tested on: native sodium currents in mouse DRG neurons; assay: Native sodium currents in isolated DRG neurons; type: cell-based; details: for reduction of sodium current amplitude: mouse DRG neurons

inhibitory activity against Nav1.7 (in words) [1]	IC50 [1]	SMILES	further results
weak		CN(CCc1ccccc1)CC(CCC12CCC(c3ccccc31)c1ccccc12)Oc1ccc(S(=O)(=O)Nc2ncns2)cc1C#N (centres unmarked) [10f, 3-cyano-4-((4-(9,10-dihydro-9,10-ethanoanthracen-9-yl)-1-(methyl(phenethyl)amino)butan-2-yl)oxy)-N-(1,2,4-thiadiazol-5-yl)benzenesulfonamide]	
not as good as that of MPT		CCNCC(CC12CCC(c3ccccc31)c1ccccc12)Oc1ccc(S(=O)(=O)Nc2ncns2)cc1C#N (centres unmarked) [9b, 3-cyano-4-((1-(9,10-dihydro-9,10-ethanoanthracen-9-yl)-3-(ethylamino)propan-2-yl)oxy)-N-(1,2,4-thiadiazol-5-yl)benzenesulfonamide]	
maintained the activity of 10a		CC(C)N(C)CC(CCC12CCC(c3ccccc31)c1ccccc12)Oc1ccc(S(=O)(=O)Nc2ncns2)cc1C#N (centres unmarked) [10c, 3-cyano-4-((4-(9,10-dihydro-9,10-ethanoanthracen-9-yl)-1-(isopropyl(methyl)amino)butan-2-yl)oxy)-N-(1,2,4-thiadiazol-5-yl)benzenesulfonamide]	
not as good as that of MPT		CNCC(CC12CCC(c3ccccc31)c1ccccc12)Oc1ccc(S(=O)(=O)Nc2ncns2)cc1C#N (centres unmarked) [9a, 3-cyano-4-((1-(9,10-dihydro-9,10-ethanoanthracen-9-yl)-3-(methylamino)propan-2-yl)oxy)-N-(1,2,4-thiadiazol-5-yl)benzenesulfonamide]	
weak		CCN(C)CC(CCC12CCC(c3ccccc31)c1ccccc12)Oc1ccc(S(=O)(=O)Nc2ncns2)cc1C#N (centres unmarked) [10b, 3-cyano-4-((4-(9,10-dihydro-9,10-ethanoanthracen-9-yl)-1-(ethyl(methyl)amino)butan-2-yl)oxy)-N-(1,2,4-thiadiazol-5-yl)benzenesulfonamide]	
weak		C=CCN(C)CC(CCC12CCC(c3ccccc31)c1ccccc12)Oc1ccc(S(=O)(=O)Nc2ncns2)cc1C#N (centres unmarked) [10d, 4-((1-(allyl(methyl)amino)-4-(9,10-dihydro-9,10-ethanoanthracen-9-yl)butan-2-yl)oxy)-3-cyano-N-(1,2,4-thiadiazol-5-yl)benzenesulfonamide]	
maintained the activity of 10a		C#CCN(C)CC(CCC12CCC(c3ccccc31)c1ccccc12)Oc1ccc(S(=O)(=O)Nc2ncns2)cc1C#N (centres unmarked) [10e, 3-cyano-4-((4-(9,10-dihydro-9,10-ethanoanthracen-9-yl)-1-(methyl(prop-2-yn-1-yl)amino)butan-2-yl)oxy)-N-(1,2,4-thiadiazol-5-yl)benzenesulfonamide]	
		Nc1[nH]ncc1-c1cc(Cl)ccc1Oc1cc(F)c(S(=O)(=O)Nc2cscn2)cc1Cl [PF-05089771, 4-[2-(5-Amino-1H-pyrazol-4-yl)-4-chlorophenoxy]-5-chloro-2-fluoro-N-1,3-thiazol-4-ylbenzenesulfonamide, reference compound]	effect on action potentials / firing frequency (in words) [2]: dose-dependently suppressed; effect on acetic acid-induced writhing (in words) [3]: dose-dependently decreased
	~10 nM	CNCCOCC(CCC12CCC(c3ccccc31)c1ccccc12)Oc1ccc(S(=O)(=O)Nc2ncns2)cc1C#N (centres unmarked) [10l, 3-cyano-4-((4-(9,10-dihydro-9,10-ethanoanthracen-9-yl)-1-(2-(methylamino)ethoxy)butan-2-yl)oxy)-N-(1,2,4-thiadiazol-5-yl)benzenesulfonamide]	Nav1.7/Nav1.5 selectivity (in words) [1]: well maintained
	~10 nM	CN(C)CCOCC(CCC12CCC(c3ccccc31)c1ccccc12)Oc1ccc(S(=O)(=O)Nc2ncns2)cc1C#N (centres unmarked) [10k, 3-cyano-4-((4-(9,10-dihydro-9,10-ethanoanthracen-9-yl)-1-(2-(dimethylamino)ethoxy)butan-2-yl)oxy)-N-(1,2,4-thiadiazol-5-yl)benzenesulfonamide]	Nav1.7/Nav1.5 selectivity (in words) [1]: well maintained
	12.5 nM	N#Cc1cc(S(=O)(=O)Nc2ncns2)ccc1OC(CCC12CCC(c3ccccc31)c1ccccc12)COCCN1CCCCC1 (centres unmarked) [10p, 3-cyano-4-((4-(9,10-dihydro-9,10-ethanoanthracen-9-yl)-1-(2-(piperidin-1-yl)ethoxy)butan-2-yl)oxy)-N-(1,2,4-thiadiazol-5-yl)benzenesulfonamide]	Nav1.7/Nav1.5 selectivity (in words) [1]: good selectivity
	0.64 ± 0.3 nM	N#Cc1cc(S(=O)(=O)Nc2ncns2)ccc1OC(CCC12CCC(c3ccccc31)c1ccccc12)COCCN1CCCC1 (centres unmarked) [10o, 3-cyano-4-((4-(9,10-dihydro-9,10-ethanoanthracen-9-yl)-1-(2-(pyrrolidin-1-yl)ethoxy)butan-2-yl)oxy)-N-(1,2,4-thiadiazol-5-yl)benzenesulfonamide]	IC50 [4]: 33600 nM; selectivity for Nav1.7 over Nav1.5 ([1]; from the Nav1.5 and Nav1.7 IC50): > 50 000 times; effect on action potentials / firing frequency (in words) [2]: dramatically suppressed depolarizing current-elicited neuronal discharge; also recorded: dose-dependently suppressed; effect on acetic acid-induced writhing (in words) [3]: dose-dependently decreased; reduction of sodium current amplitude ([5]; 10 nmol/L): 24% ± 6%; reduction of sodium current amplitude ([5]; 100 nmol/L): 40% ± 6%; effect on native sodium currents (in words) ([5]; mouse small-sized DRG neurons, 10 and 100 nmol/L): dose-dependently decreased the sodium currents
		CCOCC(CCC12CCC(c3ccccc31)c1ccccc12)Oc1ccc(S(=O)(=O)Nc2ncns2)cc1C#N (centres unmarked) [10i, 3-cyano-4-((4-(9,10-dihydro-9,10-ethanoanthracen-9-yl)-1-ethoxybutan-2-yl)oxy)-N-(1,2,4-thiadiazol-5-yl)benzenesulfonamide]	activity toward Nav1.7 relative to 10h [1]: 10 times
	5.38 nM	N#Cc1cc(S(=O)(=O)Nc2ncns2)ccc1OC(CCC12CCC(c3ccccc31)c1ccccc12)COCCN1CCC1 (centres unmarked) [10n, 4-((1-(2-(azetidin-1-yl)ethoxy)-4-(9,10-dihydro-9,10-ethanoanthracen-9-yl)butan-2-yl)oxy)-3-cyano-N-(1,2,4-thiadiazol-5-yl)benzenesulfonamide]	Nav1.7/Nav1.5 selectivity (in words) [1]: good selectivity
	33.5 nM	N#Cc1cc(S(=O)(=O)Nc2ncns2)ccc1OC(CCC12CCC(c3ccccc31)c1ccccc12)COCCN1CCOCC1 (centres unmarked) [10q, 3-cyano-4-((4-(9,10-dihydro-9,10-ethanoanthracen-9-yl)-1-(2-morpholinoethoxy)butan-2-yl)oxy)-N-(1,2,4-thiadiazol-5-yl)benzenesulfonamide]	Nav1.7/Nav1.5 selectivity (in words) [1]: good selectivity
	2.98 nM	CN1CC(OCC(CCC23CCC(c4ccccc42)c2ccccc23)Oc2ccc(S(=O)(=O)Nc3ncns3)cc2C#N)C1 (centres unmarked) [10m, 3-cyano-4-((4-(9,10-dihydro-9,10-ethanoanthracen-9-yl)-1-((1-methylazetidin-3-yl)oxy)butan-2-yl)oxy)-N-(1,2,4-thiadiazol-5-yl)benzenesulfonamide]	
maintained the activity of 10a		CN(Cc1ccc(C(F)(F)F)cc1)CC(CCC12CCC(c3ccccc31)c1ccccc12)Oc1ccc(S(=O)(=O)Nc2ncns2)cc1C#N (centres unmarked) [10g, 3-cyano-4-((4-(9,10-dihydro-9,10-ethanoanthracen-9-yl)-1-(methyl(4-(trifluoromethyl)benzyl)amino)butan-2-yl)oxy)-N-(1,2,4-thiadiazol-5-yl)benzenesulfonamide]	
		N#Cc1cc(S(=O)(=O)Nc2ncns2)ccc1OC(CCC12CCC(c3ccccc31)c1ccccc12)COCc1ccccc1 (centres unmarked) [10j, 4-((1-(benzyloxy)-4-(9,10-dihydro-9,10-ethanoanthracen-9-yl)butan-2-yl)oxy)-3-cyano-N-(1,2,4-thiadiazol-5-yl)benzenesulfonamide]	activity toward Nav1.7 relative to 10h [1]: 10 times
not as good as that of MPT		CC(C)NCC(CC12CCC(c3ccccc31)c1ccccc12)Oc1ccc(S(=O)(=O)Nc2ncns2)cc1C#N (centres unmarked) [9c, 3-cyano-4-((1-(9,10-dihydro-9,10-ethanoanthracen-9-yl)-3-(isopropylamino)propan-2-yl)oxy)-N-(1,2,4-thiadiazol-5-yl)benzenesulfonamide]	

Source: publication PMC7471454 (Acta Pharmacologica Sinica, 2019)
